Data: ChEMBL document CHEMBL4680238, “Novel octapeptide-DTX prodrugs targeting MMP-7 as effective agents for the treatment of colorectal cancer with lower systemic toxicity” (Eur J Med Chem, 2020)
Residues, ends and D or L forms follow the SMILES beside them. *: point of attachment. X2 = CC(=O)O[C@@]12CO[C@@H]1C[C@H](O)[C@@]1(C)C(=O)[C@H](O)C3=C(C)[C@@H](OC(=O)[C@H](OC(=O)OCc4ccc(N*)cc4)[C@@H](NC(=O)OC(C)(C)C(F)(F)F)c4ccccc4)C[C@@](O)([C@@H](OC(=O)c4cccc(F)c4)[C@H]21)C3(C)C; X1 = CC(=O)O[C@@]12CO[C@@H]1C[C@H](O)[C@@]1(C)C(=O)[C@H](O)C3=C(C)[C@@H](OC(=O)[C@H](OC(=O)OCc4ccc(N*)cc4)[C@@H](NC(=O)OC(C)(C)C)c4ccccc4)C[C@@](O)([C@@H](OC(=O)c4ccccc4)[C@H]21)C3(C)C; Fmoc = O=C(OCC1c2ccccc2-c2ccccc21)*

Experiments:
SW-620 = experiment: Cytotoxicity against human SW-620 cells assessed as reduction in cell viability after 72 hrs by MTT assay; type: functional, cell-based; conditions: SW-620, 72 h
In short: (§1)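 Cells seeded at 5000/well and precultured 1 day. HCT116 grown in McCoy's 5A + 10% FBS; SW620 and HEK293 in DMEM + 10% FBS; CCD18Co in DMEM + 15% FBS. Compounds from 0.1 M DMSO stocks were tested at 10^-10 to 10^-4 mol/L in sixplicate: HCT116 and HEK293 for 48 h, SW620 and CCD18Co for 72 h, at 37 °C, 5% CO2. MTT (5 mg/mL) added for 4 h, then A570 read; IC50 estimated.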

[1] = Half life of compound in PBS buffer at pH 7.4 at 50 ug/ml up to 72 hrs by RP-HPLC analysis; type: physicochemical; conditions: dose 50 µg/ml
CCD-18Co = experiment: Cytotoxicity against human CCD-18Co cells assessed as reduction in cell viability after 72 hrs by MTT assay; type: cell-based; in short: as §1
[2] = Half life in Sprague-Dawley rat plasma t 50 ug/ml up to 72 hrs by RP-HPLC analysis; type: ADME, cell-free; conditions: dose 50 µg/ml
HEK293 = experiment: Cytotoxicity against HEK293 cells assessed as reduction in cell viability after 48 hrs by MTT assay; type: cell-based; conditions: Homo sapiens, HEK293, 48 h; in short: as §1
HCT-116 [3] = experiment: Cytotoxicity against human HCT-116 cells assessed as reduction in cell viability after 48 hrs by MTT assay; type: functional, cell-based; conditions: HCT-116, 48 h; in short: as §1
HCT-116 [4] = experiment: Antitumour activity against human HCT-116 cells xenografted in BALB/c nude mouse assessed as tumour growth inhibition at 5 mg/kg, ip administered once for every 7 days for 14 days relative to control; type: functional; conditions: HCT-116, ip, 336 h, time 14 day, read-out: TGI
In short: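 Male BALB/c nude mice received s.c. HCT116 cells (2 × 10^6 in 0.2 mL PBS). Once tumours reached 100-200 mm3, mice were randomized into groups of six. Dosing was ip, 0.1 mL/10 g, once every 7 days, in DMSO 0.5%/castor oil 5%/ethanol 5%/saline 89.5%; vehicle controls got solvent. Caliper volume V = L×W²×0.52 read every 2-3 days. Tumours excised and weighed on day 14.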

CC[C@H](C)[C@H](NC(=O)[C@H](C)NC(=O)[C@H](CCC(N)=O)NC(=O)[C@@H]1CCCN1C(=O)CNC(C)=O)C(=O)N[C@@H](C)C(=O)NCC(=O)N[C@@H](CCC(N)=O)C(=O)N[C@@H](CC(C)C)C(=O)Nc1ccc(COC(=O)O[C@@H](C(=O)O[C@H]2C[C@@]3(O)[C@@H](OC(=O)c4cccc(F)c4)[C@@H]4[C@]5(OC(C)=O)CO[C@@H]5C[C@H](O)[C@@]4(C)C(=O)[C@H](O)C(=C2C)C3(C)C)[C@@H](NC(=O)OC(C)(C)C(F)(F)F)c2ccccc2)cc1 (Ac-GPQAIAGQL-X2)
IC50 (SW-620): 0.65 µM | half-life at 50 ug/ml [1]: > 72 h | IC50 (CCD-18Co): > 200 µM | half-life at 50 ug/ml [2]: 24 h | IC50 (HEK293): 94.1 µM | IC50 (HCT-116 [3]): 0.0054 µM

CC(=O)NCC(=O)N1CCC[C@H]1C(=O)N[C@@H](CCC(N)=O)C(=O)NCC(=O)N[C@@H](CC(C)C)C(=O)N[C@@H](C)C(=O)NCC(=O)N[C@@H](CCC(N)=O)C(=O)N[C@@H](CC(C)C)C(=O)Nc1ccc(COC(=O)O[C@@H](C(=O)O[C@H]2C[C@@]3(O)[C@@H](OC(=O)c4cccc(F)c4)[C@@H]4[C@]5(OC(C)=O)CO[C@@H]5C[C@H](O)[C@@]4(C)C(=O)[C@H](O)C(=C2C)C3(C)C)[C@@H](NC(=O)OC(C)(C)C(F)(F)F)c2ccccc2)cc1 (Ac-GPQGLAGQL-X2)
IC50 (SW-620): > 200 µM | half-life at 50 ug/ml [1]: 48.3 h | IC50 (CCD-18Co): > 200 µM | half-life at 50 ug/ml [2]: 24.1 h | IC50 (HEK293): 6.17 µM | IC50 (HCT-116 [3]): 0.0257 µM

CC[C@H](C)[C@H](NC(=O)CNC(=O)[C@H](CC(C)C)NC(=O)[C@@H]1CCCN1C(=O)CNC(=O)OCC1c2ccccc2-c2ccccc21)C(=O)N[C@@H](C)C(=O)NCC(=O)N[C@@H](CCC(N)=O)C(=O)N[C@@H](CC(C)C)C(=O)Nc1ccc(COC(=O)O[C@@H](C(=O)O[C@H]2C[C@@]3(O)[C@@H](OC(=O)c4cccc(F)c4)[C@@H]4[C@]5(OC(C)=O)CO[C@@H]5C[C@H](O)[C@@]4(C)C(=O)[C@H](O)C(=C2C)C3(C)C)[C@@H](NC(=O)OC(C)(C)C(F)(F)F)c2ccccc2)cc1 (Fmoc-GPLGIAGQL-X2)
IC50 (SW-620): 0.21 µM | half-life at 50 ug/ml [1]: > 72 h | IC50 (CCD-18Co): > 200 µM | half-life at 50 ug/ml [2]: 47.8 h | IC50 (HEK293): 38.3 µM | IC50 (HCT-116 [3]): 0.439 µM

CC[C@H](C)[C@H](NC(=O)CNC(=O)[C@H](CC(C)C)NC(=O)[C@@H]1CCCN1C(=O)CNC(=O)OCC1c2ccccc2-c2ccccc21)C(=O)N[C@@H](C)C(=O)NCC(=O)N[C@@H](CCC(N)=O)C(=O)N[C@@H](CC(C)C)C(=O)Nc1ccc(COC(=O)O[C@@H](C(=O)O[C@H]2C[C@@]3(O)[C@@H](OC(=O)c4ccccc4)[C@@H]4[C@]5(OC(C)=O)CO[C@@H]5C[C@H](O)[C@@]4(C)C(=O)[C@H](O)C(=C2C)C3(C)C)[C@@H](NC(=O)OC(C)(C)C)c2ccccc2)cc1 (Fmoc-GPLGIAGQL-X1)
IC50 (SW-620): 1.01 µM | half-life at 50 ug/ml [1]: > 72 h | IC50 (CCD-18Co): > 200 µM | half-life at 50 ug/ml [2]: 35.9 h | IC50 (HEK293): 15.2 µM | IC50 (HCT-116 [3]): 0.0098 µM

CC[C@H](C)[C@H](NC(=O)CNC(=O)[C@H](CCSC)NC(=O)[C@@H]1CCCN1C(=O)CNC(C)=O)C(=O)N[C@@H](C)C(=O)NCC(=O)N[C@@H](CCC(N)=O)C(=O)N[C@@H](CC(C)C)C(=O)Nc1ccc(COC(=O)O[C@@H](C(=O)O[C@H]2C[C@@]3(O)[C@@H](OC(=O)c4ccccc4)[C@@H]4[C@]5(OC(C)=O)CO[C@@H]5C[C@H](O)[C@@]4(C)C(=O)[C@H](O)C(=C2C)C3(C)C)[C@@H](NC(=O)OC(C)(C)C)c2ccccc2)cc1 (Ac-GPMGIAGQL-X1)
IC50 (SW-620): 1.14 µM | half-life at 50 ug/ml [1]: > 72 h | IC50 (CCD-18Co): > 200 µM | half-life at 50 ug/ml [2]: 23.9 h | IC50 (HEK293): 11 µM | IC50 (HCT-116 [3]): 0.0072 µM

O=c1[nH]cc(F)c(=O)[nH]1 [FLUOROURACIL]
IC50 (SW-620): 6.96 µM | IC50 (CCD-18Co): > 200 µM | inhibition in vivo at 5 mg/kg (HCT-116 [4]): 11.4% | IC50 (HEK293): 79.3 µM | IC50 (HCT-116 [3]): 26 µM

CC[C@H](C)[C@H](NC(=O)[C@H](C)NC(=O)[C@H](CCC(N)=O)NC(=O)[C@@H]1CCCN1C(=O)CNC(C)=O)C(=O)N[C@@H](C)C(=O)NCC(=O)N[C@@H](CCC(N)=O)C(=O)N[C@@H](CC(C)C)C(=O)Nc1ccc(COC(=O)O[C@@H](C(=O)O[C@H]2C[C@@]3(O)[C@@H](OC(=O)c4ccccc4)[C@@H]4[C@]5(OC(C)=O)CO[C@@H]5C[C@H](O)[C@@]4(C)C(=O)[C@H](O)C(=C2C)C3(C)C)[C@@H](NC(=O)OC(C)(C)C)c2ccccc2)cc1 (Ac-GPQAIAGQL-X1)
IC50 (SW-620): > 200 µM | half-life at 50 ug/ml [1]: > 72 h | IC50 (CCD-18Co): > 200 µM | half-life at 50 ug/ml [2]: 12 h | IC50 (HEK293): 106 µM | IC50 (HCT-116 [3]): 0.0113 µM

CC[C@H](C)[C@H](NC(=O)CNC(=O)[C@H](CCSC)NC(=O)[C@@H]1CCCN1C(=O)CNC(C)=O)C(=O)N[C@@H](C)C(=O)NCC(=O)N[C@@H](CCC(N)=O)C(=O)N[C@@H](CC(C)C)C(=O)Nc1ccc(COC(=O)O[C@@H](C(=O)O[C@H]2C[C@@]3(O)[C@@H](OC(=O)c4cccc(F)c4)[C@@H]4[C@]5(OC(C)=O)CO[C@@H]5C[C@H](O)[C@@]4(C)C(=O)[C@H](O)C(=C2C)C3(C)C)[C@@H](NC(=O)OC(C)(C)C(F)(F)F)c2ccccc2)cc1 (Ac-GPMGIAGQL-X2)
IC50 (SW-620): > 200 µM | half-life at 50 ug/ml [1]: > 72 h | IC50 (CCD-18Co): > 200 µM | half-life at 50 ug/ml [2]: 24 h | IC50 (HEK293): 21.3 µM | IC50 (HCT-116 [3]): 0.0209 µM

CC(=O)NCC(=O)N1CCC[C@H]1C(=O)N[C@@H](CCC(N)=O)C(=O)NCC(=O)N[C@@H](CC(C)C)C(=O)N[C@@H](C)C(=O)NCC(=O)N[C@@H](CCC(N)=O)C(=O)N[C@@H](CC(C)C)C(=O)Nc1ccc(COC(=O)O[C@@H](C(=O)O[C@H]2C[C@@]3(O)[C@@H](OC(=O)c4ccccc4)[C@@H]4[C@]5(OC(C)=O)CO[C@@H]5C[C@H](O)[C@@]4(C)C(=O)[C@H](O)C(=C2C)C3(C)C)[C@@H](NC(=O)OC(C)(C)C)c2ccccc2)cc1 (Ac-GPQGLAGQL-X1)
IC50 (SW-620): 21.9 µM | half-life at 50 ug/ml [1]: 35.1 h | IC50 (CCD-18Co): > 200 µM | half-life at 50 ug/ml [2]: 14 h | IC50 (HEK293): 165 µM | IC50 (HCT-116 [3]): 0.0052 µM
